ChEMBL document CHEMBL4823277, “Novel chalcone-conjugated, multi-flexible end-group coumarin thiazole hybrids as potential antibacterial repressors against methicillin-resistant Staphylococcus aureus” (Eur J Med Chem, 2021)
In brackets after ≈: the same amount, converted by molar mass. Activity calls are given as the source filed them. The rule behind the calls is not given here.

Columns and labels:
Staphylococcus aureus [1] = experiment: Antibacterial activity against methicillin-resistant Staphylococcus aureus N315 by microbroth dilution method; type: functional
How it was run: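 Minimum inhibitory concentration against MRSA N315 determined by micro broth dilution in microdilution plates.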

Enterococcus faecalis [2] = experiment: Antibacterial activity against Enterococcus faecalis by microbroth dilution method; type: functional
Staphylococcus aureus [3] = experiment: Antibacterial activity against Staphylococcus aureus by microbroth dilution method; type: functional
Staphylococcus aureus [4] = experiment: Antibacterial activity against Staphylococcus aureus ATCC 25923 by microbroth dilution method; type: functional
Staphylococcus aureus [5] = experiment: Antibacterial activity against Staphylococcus aureus ATCC 29213 by microbroth dilution method; type: functional
Klebsiella pneumoniae [6] = experiment: Antibacterial activity against Klebsiella pneumonia by microbroth dilution method; type: functional
Escherichia coli [7] = experiment: Antibacterial activity against Escherichia coli by microbroth dilution method; type: functional
Pseudomonas aeruginosa [8] = experiment: Antibacterial activity against Pseudomonas aeruginosa by microbroth dilution method; type: functional
Acinetobacter baumannii = experiment: Antibacterial activity against Acinetobacter baumannii by microbroth dilution method; type: functional
Pseudomonas aeruginosa [9] = experiment: Antibacterial activity against Pseudomonas aeruginosa ATCC 27853 by microbroth dilution method; type: functional
Escherichia coli [10] = experiment: Antibacterial activity against Escherichia coli ATCC 25922 by microbroth dilution method; type: functional
Staphylococcus aureus [11] = experiment: (§1) Potentiation of (Z)-4-((bis(2-hydroxyethyl)amino)methyl)-7-((1-(4-methoxyphenyl)-3-oxo-3-(thiazol-2-yl)prop-1-en-2-yl)oxy)-2H-chromen-2-one-induced antibacterial activity against methicillin resistant Staphylococcus aureus N315 assessed as (Z)-4-((bis(2-hydroxyethyl)amino)methyl)-7-((1-(4-methoxyphenyl)-3-oxo-3-(thiazol-2-yl)prop-1-en-2-yl)oxy)-2H-chromen-2-one MIC; type: functional
Enterococcus faecalis [12] = experiment: as §1, with “Enterococcus faecalis” for “methicillin resistant Staphylococcus aureus N315”; type: functional
Klebsiella pneumoniae [13] = experiment: Potentiation of(Z)-4-((bis(2-hydroxyethyl)amino)methyl)-7-((1-(4-methoxyphenyl)-3-oxo-3-(thiazol-2-yl)prop-1-en-2-yl)oxy)-2H-chromen-2-one-induced antibacterial activity against Klebsiella pneumoniae assessed as (Z)-4-((bis(2-hydroxyethyl)amino)methyl)-7-((1-(4-methoxyphenyl)-3-oxo-3-(thiazol-2-yl)prop-1-en-2-yl)oxy)-2H-chromen-2-one MIC; type: functional
Escherichia coli [14] = experiment: as §1, with “Escherichia coli” for “methicillin resistant Staphylococcus aureus N315”; type: functional
Staphylococcus aureus [15] = experiment: Bactericidal activity against methicillin-resistant Staphylococcus aureus assessed as decrease in viable cells at 4 times MIC measured after 2 hrs by time kill assay; type: functional
How it was run: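 Time-kill kinetics against MRSA at 4 × MIC. Viable cells were counted as CFU/mL over time, including the 2 h point.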

L02 = experiment: Cytotoxicity against human L02 cells assessed as effect on cell viability up to 500 ug/ml by MTT assay; type: cell-based; settings: dose <=500 µg/ml
How it was run: (§2)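 MTT viability assay on human hepatocyte LO2 cells and RAW 264.7 cells. The test hybrid was applied over a rising concentration series up to 500. The read-out was the percentage of living cells.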

RAW264.7 = experiment: Cytotoxicity against mouse RAW264.7 cells assessed as effect on cell viability up to 500 ug/ml by MTT assay; type: cell-based; settings: dose <=500 µg/ml; how it was run: as §2
Cell membrane = experiment: Induction of membrane permeabilization in methicillin resistant Staphylococcus aureus at 12 times MIC measured after 60 mins by propidium iodide staining based fluorescence assay
How it was run: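 PI–DNA fluorescence intensity was followed over time up to and beyond 60 min, compared with an untreated control.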

Staphylococcus aureus [16] = experiment: Antibacterial activity against methicillin-resistant Staphylococcus aureus up to 50 ug/ml measured after 7 passages by resistance development assay; type: functional, organism-based; settings: dose microg/ml <=50
DNA [17] = experiment: Binding affinity to methicillin-resistant Staphylococcus aureus DNA assessed as maximum absorption peak at 260 nm by UV-vis spectroscopy; type: nucleic-acid assay
DNA [18] = experiment: Binding affinity to methicillin-resistant Staphylococcus aureus DNA assessed as decrease in absorption of compound-DNA complex by UV-vis spectroscopy; type: nucleic-acid assay
DNA [19] = experiment: Binding affinity to methicillin-resistant Staphylococcus aureus DNA assessed as compound-DNA interaction causing DNA replication blockage by neutral red uptake assay; type: nucleic-acid assay
Enterococcus faecalis [20] = experiment: Potentiation of norfloxacin-induced antibacterial activity against Enterococcus faecalis assessed as norfloxacin MIC; type: functional
Klebsiella pneumoniae [21] = experiment: Potentiation of norfloxacin-induced antibacterial activity against Klebsiella pneumoniae assessed as norfloxacin MIC; type: functional
Escherichia coli [22] = experiment: Potentiation of norfloxacin-induced antibacterial activity against Escherichia coli assessed as norfloxacin MIC; type: functional
Staphylococcus aureus [23] = experiment: Synergistic antibacterial activity against methicillin resistant Staphylococcus aureus N315 assessed as fractional inhibitory concentration index in presence of norfloxacin; type: functional
Enterococcus faecalis [24] = experiment: Indifferent antibacterial activity against Enterococcus faecalis assessed as fractional inhibitory concentration index in presence of norfloxacin; type: functional
Klebsiella pneumoniae [25] = experiment: Additive antibacterial activity against Klebsiella pneumoniae assessed as fractional inhibitory concentration index in presence of norfloxacin; type: functional
Escherichia coli [26] = experiment: Additive antibacterial activity against Escherichia coli assessed as fractional inhibitory concentration index in presence of norfloxacin; type: functional

`O=C(/C(=C/c1ccc([N+](=O)[O-])cc1)Oc1ccc2c(CN(CCO)CCO)cc(=O)oc2c1)c1nccs1` gave an MIC (Staphylococcus aureus [1]) of 7 µM (≈ 3.76 µg/mL), an MIC (Enterococcus faecalis [2]) of 119 µM (≈ 64 µg/mL) and an MIC (Staphylococcus aureus [3]) of 119 µM (≈ 64 µg/mL). For the same compound, the MIC (Staphylococcus aureus [4]) was 60 µM (≈ 32.3 µg/mL), the MIC (Staphylococcus aureus [5]) was 119 µM (≈ 64 µg/mL) and the MIC (Klebsiella pneumoniae [6]) was 238 µM (≈ 128 µg/mL). The MIC (Escherichia coli [7]) was 119 µM (≈ 64 µg/mL), the MIC (Pseudomonas aeruginosa [8]) was 476 µM (≈ 256 µg/mL) and the MIC (Acinetobacter baumannii) was 238 µM (≈ 128 µg/mL). For the same compound, the MIC (Pseudomonas aeruginosa [9]) was 238 µM (≈ 128 µg/mL) and the MIC (Escherichia coli [10]) was 119 µM (≈ 64 µg/mL).
`CCn1cc(C(=O)O)c(=O)c2cc(F)c(N3CCNCC3)cc21` [NORFLOXACIN] showed an MIC (Staphylococcus aureus [1]) of 25 µM (≈ 7.98 µg/mL), an MIC (Enterococcus faecalis [2]) of 25 µM (≈ 7.98 µg/mL) and an MIC (Staphylococcus aureus [3]) of 6 µM (≈ 1.92 µg/mL). The MIC (Staphylococcus aureus [4]) was 3 µM (≈ 0.958 µg/mL), the MIC (Staphylococcus aureus [5]) was 6 µM (≈ 1.92 µg/mL) and the MIC (Klebsiella pneumoniae [6]) was 13 µM (≈ 4.15 µg/mL). The MIC (Escherichia coli [7]) was 50 µM (≈ 16 µg/mL), the MIC (Pseudomonas aeruginosa [8]) was 25 µM (≈ 7.98 µg/mL) and the MIC (Acinetobacter baumannii) was 25 µM (≈ 7.98 µg/mL). For the same compound, the MIC (Pseudomonas aeruginosa [9]) was 3 µM (≈ 0.958 µg/mL), the MIC (Escherichia coli [10]) was 25 µM (≈ 7.98 µg/mL) and the MIC (Staphylococcus aureus [11]) was 0.781 10^-3mM. The MIC (Enterococcus faecalis [12]) was 0.781 10^-3mM, the MIC (Klebsiella pneumoniae [13]) was 0.203 10^-3mM and the MIC (Escherichia coli [14]) was 0.781 10^-3mM.
In the case of `CCn1cc(/C=C(\Oc2ccc3c(CN(CCO)CCO)cc(=O)oc3c2)C(=O)c2nccs2)c2ccccc21`, the MIC (Staphylococcus aureus [1]) is reported as 114 µM (≈ 63.8 µg/mL), the MIC (Enterococcus faecalis [2]) is reported as 14 µM (≈ 7.84 µg/mL) and the MIC (Staphylococcus aureus [3]) is reported as 29 µM (≈ 16.2 µg/mL). The MIC (Staphylococcus aureus [4]) was 7 µM (≈ 3.92 µg/mL), the MIC (Staphylococcus aureus [5]) was 57 µM (≈ 31.9 µg/mL) and the MIC (Klebsiella pneumoniae [6]) was 229 µM (≈ 128 µg/mL). The MIC (Escherichia coli [7]) was 229 µM (≈ 128 µg/mL), the MIC (Pseudomonas aeruginosa [8]) was 114 µM (≈ 63.8 µg/mL) and the MIC (Acinetobacter baumannii) was 57 µM (≈ 31.9 µg/mL). It also gave an MIC (Pseudomonas aeruginosa [9]) of 57 µM (≈ 31.9 µg/mL) and an MIC (Escherichia coli [10]) of 229 µM (≈ 128 µg/mL).
In the case of `COc1ccc(/C=C(\Oc2ccc3c(CN(CCO)CCO)cc(=O)oc3c2)C(=O)c2nccs2)cc1`, the MIC (Staphylococcus aureus [1]) is reported as 4 µM (≈ 2.09 µg/mL), the MIC (Enterococcus faecalis [2]) is reported as 61 µM (≈ 31.9 µg/mL) and the MIC (Staphylococcus aureus [3]) is reported as 61 µM (≈ 31.9 µg/mL). For the same compound, the MIC (Staphylococcus aureus [4]) was 122 µM (≈ 63.8 µg/mL), the MIC (Staphylococcus aureus [5]) was 122 µM (≈ 63.8 µg/mL) and the MIC (Klebsiella pneumoniae [6]) was 61 µM (≈ 31.9 µg/mL). The MIC (Escherichia coli [7]) was 15 µM (≈ 7.84 µg/mL), the MIC (Pseudomonas aeruginosa [8]) was 122 µM (≈ 63.8 µg/mL) and the MIC (Acinetobacter baumannii) was 244 µM (≈ 128 µg/mL). It also gave an MIC (Pseudomonas aeruginosa [9]) of 244 µM (≈ 128 µg/mL), an MIC (Escherichia coli [10]) of 244 µM (≈ 128 µg/mL) and an Activity (Staphylococcus aureus [15]) of under 10 CFU/ml. For the same compound, the Activity (L02) was “Non-Toxic”, the Activity (RAW264.7) was “Non-Toxic” and the Activity (Cell membrane) was “Active”. The Activity (Staphylococcus aureus [16]) was “Active”, the Activity (DNA [17]) was “Active” and the Activity (DNA [18]) was “Active”. For the same compound, the Activity (DNA [19]) was “Active”, the MIC (Enterococcus faecalis [20]) was 1.906 10^-3mM and the MIC (Klebsiella pneumoniae [21]) was 0.953 10^-3mM. The MIC (Escherichia coli [22]) was 0.234 10^-3mM, the “fractional inhibitory concentration index (FICI)” value (Staphylococcus aureus [23]) was 0.45 and the “fractional inhibitory concentration index (FICI)” value (Enterococcus faecalis [24]) was 1.34. For the same compound, the “fractional inhibitory concentration index (FICI)” value (Klebsiella pneumoniae [25]) was 0.58 and the “fractional inhibitory concentration index (FICI)” value (Escherichia coli [26]) was 0.51.
`O=C(/C(=C/c1c[nH]c2ccccc12)Oc1ccc2c(CN(CCO)CCO)cc(=O)oc2c1)c1nccs1` showed an MIC (Staphylococcus aureus [1]) of 15 µM (≈ 7.97 µg/mL), an MIC (Enterococcus faecalis [2]) of 60 µM (≈ 31.9 µg/mL) and an MIC (Staphylococcus aureus [3]) of 120 µM (≈ 63.8 µg/mL). It also gave an MIC (Staphylococcus aureus [4]) of 120 µM (≈ 63.8 µg/mL), an MIC (Staphylococcus aureus [5]) of 120 µM (≈ 63.8 µg/mL) and an MIC (Klebsiella pneumoniae [6]) of 60 µM (≈ 31.9 µg/mL). It also gave an MIC (Escherichia coli [7]) of 241 µM (≈ 128 µg/mL), an MIC (Pseudomonas aeruginosa [8]) of 241 µM (≈ 128 µg/mL) and an MIC (Acinetobacter baumannii) of 482 µM (≈ 256 µg/mL). It also gave an MIC (Pseudomonas aeruginosa [9]) of 482 µM (≈ 256 µg/mL) and an MIC (Escherichia coli [10]) of 241 µM (≈ 128 µg/mL).
For `O=C(/C(=C/c1ccccc1Cl)Oc1ccc2c(CN(CCO)CCO)cc(=O)oc2c1)c1nccs1`, the MIC (Staphylococcus aureus [1]) was 61 µM (≈ 32.1 µg/mL), the MIC (Enterococcus faecalis [2]) was 121 µM (≈ 63.8 µg/mL) and the MIC (Staphylococcus aureus [3]) was 121 µM (≈ 63.8 µg/mL). For the same compound, the MIC (Staphylococcus aureus [4]) was 486 µM (≈ 256 µg/mL), the MIC (Staphylococcus aureus [5]) was 486 µM (≈ 256 µg/mL) and the MIC (Klebsiella pneumoniae [6]) was 972 µM (≈ 512 µg/mL). It also gave an MIC (Escherichia coli [7]) of 972 µM (≈ 512 µg/mL), an MIC (Pseudomonas aeruginosa [8]) of 486 µM (≈ 256 µg/mL) and an MIC (Acinetobacter baumannii) of 486 µM (≈ 256 µg/mL). For the same compound, the MIC (Pseudomonas aeruginosa [9]) was 243 µM (≈ 128 µg/mL) and the MIC (Escherichia coli [10]) was 243 µM (≈ 128 µg/mL).
In the case of `O=C(/C(=C/c1ccc(F)cc1)Oc1ccc2c(CN(CCO)CCO)cc(=O)oc2c1)c1nccs1`, the MIC (Staphylococcus aureus [1]) is reported as 125 µM (≈ 63.8 µg/mL), the MIC (Enterococcus faecalis [2]) is reported as 125 µM (≈ 63.8 µg/mL) and the MIC (Staphylococcus aureus [3]) is reported as 125 µM (≈ 63.8 µg/mL). It also gave an MIC (Staphylococcus aureus [4]) of 251 µM (≈ 128 µg/mL), an MIC (Staphylococcus aureus [5]) of 251 µM (≈ 128 µg/mL) and an MIC (Klebsiella pneumoniae [6]) of 251 µM (≈ 128 µg/mL). It also gave an MIC (Escherichia coli [7]) of 1000 µM (≈ 512 µg/mL), an MIC (Pseudomonas aeruginosa [8]) of 1000 µM (≈ 512 µg/mL) and an MIC (Acinetobacter baumannii) of 251 µM (≈ 128 µg/mL). It also gave an MIC (Pseudomonas aeruginosa [9]) of 251 µM (≈ 128 µg/mL) and an MIC (Escherichia coli [10]) of 251 µM (≈ 128 µg/mL).
